# According to ChEMBL document CHEMBL5058577, “EUbOPEN Chemogenomics Library 2 (Multiplex)” (2022):
# Tested on: HEK-293T
# Test: Multiplex assay against HEK293T
# Type: toxicity, cell-based
# Conditions: human
# Procedure, shortened: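 Cells were classed with CellPathfinder machine-learning gating, first as Hoechst high-intensity objects or normal cells, then (normal cells) as healthy, pyknosed or fragmented nuclei, and finally (pyknosed cells) as mitotic or apoptotic. Staining of live cells at seeding used Hoechst33342, BioTracker Green Microtubule Cytoskeleton Dye, MitoTracker Red and Annexin V Alexa Fluor 680, with imaging on a CQ1 microscope at 37°C and 5% CO2 after compound addition. Tubulin, mitochondrial-mass and membrane-permeability phenotypes are per cents of healthy-nucleus cells.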
# [1] = 12 h, 1 µM, compound concentration 1 uM, replicate 1
# [2] = 12 h, 1 µM, compound concentration 1 uM, replicate 2
# [3] = 12 h, 10 µM, compound concentration 10 uM, replicate 1
# [4] = 12 h, 10 µM, compound concentration 10 uM, replicate 2
# [5] = 24 h, 1 µM, compound concentration 1 uM, replicate 1
# [6] = 24 h, 1 µM, compound concentration 1 uM, replicate 2
# [7] = 24 h, 10 µM, compound concentration 10 uM, replicate 1
# [8] = 24 h, 10 µM, compound concentration 10 uM, replicate 2
# [9] = 48 h, 1 µM, compound concentration 1 uM, replicate 1
# [10] = 48 h, 1 µM, compound concentration 1 uM, replicate 2
# [11] = 48 h, 10 µM, compound concentration 10 uM, replicate 1
# [12] = 48 h, 10 µM, compound concentration 10 uM, replicate 2
structure (smiles),measurement,setting,value
Cn1cc(C(=O)OCC2CCN(CCNS(C)(=O)=O)CC2)c2ccccc21,Population Apoptotic (%),[1],39%
same,Population Fragmented Nuclei (%),[1],5%
same,Population Healthy Nuclei (%),[1],83%
same,Population Hoechst High Intensity Objects (%),[1],7%
same,Population Membrane Permeable-Phenotype (%),[1],0%
same,Population Mitochondria Different-Phenotype (%),[1],35%
same,Population Mitotic Cells (%),[1],60%
same,Population Normal (%),[1],92%
same,Population Pyknosed Nuclei (%),[1],10%
same,Population Tubulin-Different-Phenotype (%),[1],22%
same,Total Cell Count,[1],466
same,Population Apoptotic (%),[2],56%
same,Population Fragmented Nuclei (%),[2],9%
same,Population Healthy Nuclei (%),[2],76%
same,Population Hoechst High Intensity Objects (%),[2],8%
same,Population Mitochondria Different-Phenotype (%),[2],62%
same,Population Mitotic Cells (%),[2],43%
same,Population Normal (%),[2],91%
same,Population Pyknosed Nuclei (%),[2],14%
same,Population Tubulin-Different-Phenotype (%),[2],28%
same,Total Cell Count,[2],248
same,Population Apoptotic (%),[3],47%
same,Population Fragmented Nuclei (%),[3],10%
same,Population Healthy Nuclei (%),[3],73%
same,Population Hoechst High Intensity Objects (%),[3],6%
same,Population Membrane Permeable-Phenotype (%),[3],0%
same,Population Mitochondria Different-Phenotype (%),[3],55%
same,Population Mitotic Cells (%),[3],52%
same,Population Normal (%),[3],93%
same,Population Pyknosed Nuclei (%),[3],15%
same,Population Tubulin-Different-Phenotype (%),[3],53%
same,Total Cell Count,[3],479
same,Population Apoptotic (%),[4],43%
same,Population Healthy Nuclei (%),[4],71%
same,Population Hoechst High Intensity Objects (%),[4],10%
same,Population Mitochondria Different-Phenotype (%),[4],73%
same,Population Mitotic Cells (%),[4],56%
same,Population Normal (%),[4],89%
same,Population Pyknosed Nuclei (%),[4],18%
same,Population Tubulin-Different-Phenotype (%),[4],47%
same,Total Cell Count,[4],393
same,Population Apoptotic (%),[5],29%
same,Population Fragmented Nuclei (%),[5],6%
same,Population Healthy Nuclei (%),[5],82%
same,Population Hoechst High Intensity Objects (%),[5],4%
same,Population Membrane Permeable-Phenotype (%),[5],1%
same,Population Mitochondria Different-Phenotype (%),[5],21%
same,Population Mitotic Cells (%),[5],70%
same,Population Normal (%),[5],95%
same,Population Pyknosed Nuclei (%),[5],10%
same,Population Tubulin-Different-Phenotype (%),[5],16%
same,Total Cell Count,[5],650
same,Population Apoptotic (%),[6],48%
same,Population Fragmented Nuclei (%),[6],12%
same,Population Healthy Nuclei (%),[6],76%
same,Population Hoechst High Intensity Objects (%),[6],5%
same,Population Membrane Permeable-Phenotype (%),[6],0%
same,Population Mitochondria Different-Phenotype (%),[6],42%
same,Population Mitotic Cells (%),[6],51%
same,Population Normal (%),[6],94%
same,Population Tubulin-Different-Phenotype (%),[6],17%
same,Total Cell Count,[6],283
same,Population Apoptotic (%),[7],35%
same,Population Fragmented Nuclei (%),[7],11%
same,Population Healthy Nuclei (%),[7],74%
same,Population Hoechst High Intensity Objects (%),[7],5%
same,Population Membrane Permeable-Phenotype (%),[7],1%
same,Population Mitochondria Different-Phenotype (%),[7],43%
same,Population Mitotic Cells (%),[7],64%
same,Population Normal (%),[7],94%
same,Population Pyknosed Nuclei (%),[7],13%
same,Population Tubulin-Different-Phenotype (%),[7],50%
same,Total Cell Count,[7],587
same,Population Apoptotic (%),[8],48%
same,Population Fragmented Nuclei (%),[8],10%
same,Population Healthy Nuclei (%),[8],79%
same,Population Hoechst High Intensity Objects (%),[8],6%
same,Population Membrane Permeable-Phenotype (%),[8],0%
same,Population Mitochondria Different-Phenotype (%),[8],56%
same,Population Mitotic Cells (%),[8],51%
same,Population Normal (%),[8],93%
same,Population Pyknosed Nuclei (%),[8],9%
same,Population Tubulin-Different-Phenotype (%),[8],37%
same,Total Cell Count,[8],491
same,Population Apoptotic (%),[9],25%
same,Population Fragmented Nuclei (%),[9],12%
same,Population Healthy Nuclei (%),[9],78%
same,Population Hoechst High Intensity Objects (%),[9],3%
same,Population Membrane Permeable-Phenotype (%),[9],1%
same,Population Mitochondria Different-Phenotype (%),[9],12%
same,Population Mitotic Cells (%),[9],74%
same,Population Normal (%),[9],96%
same,Population Pyknosed Nuclei (%),[9],8%
same,Population Tubulin-Different-Phenotype (%),[9],10%
same,Total Cell Count,[9],1090
same,Population Apoptotic (%),[10],44%
same,Population Fragmented Nuclei (%),[10],11%
same,Population Healthy Nuclei (%),[10],82%
same,Population Hoechst High Intensity Objects (%),[10],4%
same,Population Membrane Permeable-Phenotype (%),[10],3%
same,Population Mitochondria Different-Phenotype (%),[10],23%
same,Population Mitotic Cells (%),[10],55%
same,Population Normal (%),[10],95%
same,Population Pyknosed Nuclei (%),[10],6%
same,Population Tubulin-Different-Phenotype (%),[10],11%
same,Total Cell Count,[10],490
same,Population Apoptotic (%),[11],38%
same,Population Fragmented Nuclei (%),[11],16%
same,Population Healthy Nuclei (%),[11],77%
same,Population Hoechst High Intensity Objects (%),[11],6%
same,Population Membrane Permeable-Phenotype (%),[11],1%
same,Population Mitochondria Different-Phenotype (%),[11],31%
same,Population Mitotic Cells (%),[11],61%
same,Population Normal (%),[11],93%
same,Population Pyknosed Nuclei (%),[11],6%
same,Population Tubulin-Different-Phenotype (%),[11],28%
same,Total Cell Count,[11],883
same,Population Fragmented Nuclei (%),[12],13%
same,Population Healthy Nuclei (%),[12],79%
same,Population Hoechst High Intensity Objects (%),[12],4%
same,Population Membrane Permeable-Phenotype (%),[12],0%
same,Population Mitochondria Different-Phenotype (%),[12],37%
same,Population Normal (%),[12],95%
same,Population Tubulin-Different-Phenotype (%),[12],26%
same,Total Cell Count,[12],758
